Our source for the inhibition, Activity and IC50 values is ChEMBL document CHEMBL2321786, “Paclitaxel is an inhibitor and its boron dipyrromethene derivative is a fluorescent recognition agent for botulinum neurotoxin subtype A” (J Med Chem, 2013).

Test [1] deals with Botulinum neurotoxin type A (Clostridium botulinum) (UniProt P0DPI0). Put plainly: Inhibition of Clostridium botulinum recombinant neurotoxin A light chain using SNAPtide as substrate at 10 uM after 1 hr by FRET assay relative to control. The essentials:
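Single-point FRET at 10 μM ligand: 10 nM light chain, 8 μM SNAPtide, pH 8.2, 37 °C, 1 h incubation, triplicate. Cleavage read at ex 490/em 523 nm. Percent inhibition calculated against uninhibited cleavage at the same substrate and enzyme levels.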

For test [2] the target is unchanged. Kind of test: Binding affinity to nonactivated whole Clostridium botulinum biotinylated neurotoxin A in streptavidin-coated magnetic beads at 10 uM after 1 hr by fluorescence intensity assay relative to control.
For test [3] the target is unchanged. Kind of test: Binding affinity to nonactivated whole Clostridium botulinum biotinylated neurotoxin A in streptavidin-coated magnetic beads using [14C] labeled compound at 10 uM relative to control.
Test [4] shares this target. Put plainly: Binding affinity to nonactivated whole Clostridium botulinum biotinylated neurotoxin A in streptavidin-coated magnetic beads using [14C] labeled compound at 50 uM relative to control.
Test [5] shares this target. Put plainly: Binding affinity to nonactivated whole Clostridium botulinum biotinylated neurotoxin A in streptavidin-coated magnetic beads using [14C] labeled compound at 25 uM relative to control.
The target is the same in test [6]. Kind of test: Binding affinity to Clostridium botulinum recombinant biotinylated neurotoxin A light chain incubated for 15 mins by scintillation proximity assay. The essentials:
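Scintillation proximity binding: [3H]paclitaxel at each concentration incubated with 7 nM biotinylated light chain for 15 min at room temperature. Streptavidin-coated polyvinyltoluene SPA beads (2 mg/mL) then added. Run in triplicate, read at 1 h intervals by scintillation counting. Counts corrected for nonspecific binding/nonproximity effects.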
For orientation: SPA uses beads or plates that emit light when radiolabelled molecules are held near them.

Test [7] has as its target Botulinum neurotoxin type A (Clostridium botulinum, UniProt P0DPI0). Kind of test: Inhibition of Clostridium botulinum recombinant neurotoxin A light chain using SNAPtide as substrate after 1 hr by FRET assay. The essentials:
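IC50 from a FRET dose-response: 10 nM light chain preincubated 30 min with inhibitor at 37 °C before adding SNAPtide (8 μM final). Fluorescence read at ex 490/em 523 nm and expressed relative to uninhibited cleavage. Triplicate wells with DMSO controls. IC50 from four-parameter nonlinear regression over two independent experiments.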

In general, inhibition refers to the change of the read-out against control, counted positive when it falls. The term IC50 denotes the concentration that gives 50% inhibition.

Molecules are shown by their SMILES. Active and inactive are the calls of the source. No cut-off for these calls is given here.

Sequence of Botulinum neurotoxin type A (Clostridium botulinum) (P0DPI0 2-448 limits assumed): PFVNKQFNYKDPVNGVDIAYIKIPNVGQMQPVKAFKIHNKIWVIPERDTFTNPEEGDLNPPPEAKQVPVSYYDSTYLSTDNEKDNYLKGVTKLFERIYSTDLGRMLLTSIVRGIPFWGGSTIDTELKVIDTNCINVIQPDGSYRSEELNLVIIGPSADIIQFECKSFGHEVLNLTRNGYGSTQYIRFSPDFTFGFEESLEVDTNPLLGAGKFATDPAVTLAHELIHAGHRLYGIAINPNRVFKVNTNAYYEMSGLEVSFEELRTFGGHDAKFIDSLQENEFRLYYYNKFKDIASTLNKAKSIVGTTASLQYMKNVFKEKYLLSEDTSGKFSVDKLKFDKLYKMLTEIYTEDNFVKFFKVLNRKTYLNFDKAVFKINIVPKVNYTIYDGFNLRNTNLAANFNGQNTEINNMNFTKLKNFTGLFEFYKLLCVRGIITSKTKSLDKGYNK
Sequence of Botulinum neurotoxin type A (P0DPI0 2-448 limits assumed): as above

As to `N[C@@H](CCCc1c(CC[C@H](N)C(=O)O)c[n+](CCCC[C@H](N)C(=O)O)cc1CC[C@H](N)C(=O)O)C(=O)[O-]`, in test [1], the inhibition worked out at 25%.

For `CC(=O)O[C@H]1C(=O)[C@@]2(C)[C@H]([C@H](OC(=O)c3ccccc3)[C@]3(O)C[C@H](OC(=O)[C@H](O)[C@@H](NC(=O)CCC4=[N+]5C(C=C4)Cc4c(C)cc(C)n4[B-]5(F)F)c4ccccc4)C(C)=C1C3(C)C)[C@]1(OC(C)=O)CO[C@@H]1C[C@@H]2O` (stereo partly drawn), the Activity in test [2] came out at 22%.

`OCC1(O)OC[C@@H](O)[C@@H](O)[C@@H]1O` (stereo partly drawn) came in with an Activity in test [3] of 5%. Also, the inhibition in test [1] turned out to be 0%.

On to `Nc1nc(N)c2nc(CNc3ccc(C(=O)N[C@@H](CCC(=O)O)C(=O)O)cc3)cnc2n1`, for which the inhibition in test [1] was found to be 11%.

With `CC[C@@]1([C@@H]2O[C@@H]([C@H]3O[C@@](O)(CO)[C@H](C)C[C@@H]3C)C[C@@H]2C)CC[C@H]([C@]2(C)CC[C@]3(C[C@H](O)[C@@H](C)[C@@H]([C@@H](C)[C@@H](OC)[C@H](C)C(=O)O)O3)O2)O1`, the inhibition in test [1] is 38%.

Take `CC(=O)O[C@H]1C(=O)[C@]2(C)[C@@H](OC(=O)CCNC(=O)c3ccc(-c4c5cc(F)c(=O)cc-5oc5cc(O)c(F)cc45)c(C(=O)O)c3)C[C@H]3OC[C@@]3(OC(C)=O)[C@H]2[C@H](OC(=O)c2ccccc2)[C@]2(O)C[C@H](OC(=O)[C@H](O)[C@@H](NC(=O)c3ccccc3)c3ccccc3)C(C)=C1C2(C)C`: the Activity in test [2] came to 4%.

For `CC(=O)O[C@H]1C(=O)[C@@]2(C)[C@H]([C@H](OC(=O)c3ccccc3)[C@]3(O)C[C@H](OC(=O)[C@H](O)[C@@H](NC(=O)CCC4=[N+]5C(C=C4)Cc4ccc(/C=C/c6ccccc6)n4[B-]5(F)F)c4ccccc4)C(C)=C1C3(C)C)[C@]1(OC(C)=O)CO[C@@H]1C[C@@H]2O` (stereo partly drawn), in test [2], the Activity stood at 46%.

Take `CC(=O)O[C@H]1C(=O)[C@@]2(C)[C@H]([C@H](OC(=O)c3ccccc3)[C@]3(O)C[C@H](OC(=O)[C@H](O)[C@@H](NC(=O)c4ccccc4)c4ccccc4)C(C)=C1C3(C)C)[C@]1(OC(C)=O)CO[C@@H]1C[C@@H]2O` [PACLITAXEL]: the Activity in test [4] and in test [5] was 7% in each case. In addition, the outcome in test [6] was Active. Further, the IC50 in test [7] was 5.2 µM. Further, in test [1], the inhibition is 85%.
